Active and inactive are the calls of the source. The rule behind the calls is not given here.
Legend:
B16 [1] = experiment: Antitumor activity against mouse B16 cells allografted in B6D2F1 mouse assessed as increase in life span at 1.67 mg/kg/day, ip administered on day 5, 9 and 13 measured for 56 days relative to untreated control; format: functional; settings: route intraperitoneal
Outline: (§1)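 Male B6D2F1 mice implanted ip on day 0 with 0.25 mL of a 20% (w/v) B16 melanoma brei. Alkaloid sulfate salts given ip on days 1, 5, 9 or on days 5, 9, 13, groups of 10, against 30 untreated controls. Read-outs: median survival time with range of individual deaths, and percent increase in life span, with survivors counted on day 56.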

B16 [2] = experiment: Antitumor activity against mouse B16 cells allografted in B6D2F1 mouse assessed as increase in life span at 0.216 mg/kg/day, ip administered on day 1, 5 and 9 measured for 56 days relative to untreated control; format: functional; settings: route intraperitoneal; outline: as §1
B16 [3] = experiment: Antitumor activity against mouse B16 cells allografted in B6D2F1 mouse assessed as increase in life span at 1 mg/kg/day, ip administered on day 1, 5 and 9 measured for 56 days relative to untreated control; format: functional; settings: route intraperitoneal; outline: as §1
B16 [4] = experiment: Antitumor activity against mouse B16 cells allografted in B6D2F1 mouse assessed as mean survival time at 1.67 mg/kg/day, ip administered on day 1, 5 and 9 (reference value: 20.0 days); format: functional; settings: route intraperitoneal; outline: as §1
P388 [5] = experiment: Antitumor activity against mouse P388 cells allografted in mouse assessed as increase in life span at 0.22 mg/kg/day, ip administered from day 1 to day 9 relative to untreated control; format: functional; settings: route intraperitoneal
Outline: (§2)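 P388 ascites implanted ip in mice, 10 animals per group. Sulfate salts given ip either daily on days 1-9 or as a single dose on day 1. Median life span was calculated using all deaths and survivors. Percent increase in life span was taken over untreated controls. The highest nontoxic dose was noted.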

B16 [6] = experiment: Antitumor activity against mouse B16 cells allografted in B6D2F1 mouse assessed as increase in life span at 0.216 mg/kg/day, ip administered on day 5, 9 and 13 measured for 56 days relative to untreated control; format: functional; settings: route intraperitoneal; outline: as §1
Rhesus monkey [7] = experiment: Neurotoxicity in iv dosed monkey assessed as peripheral neuropathy; format: toxicity, organism-based, Macaca mulatta; settings: in vivo
B16 [8] = experiment: Antitumor activity against mouse B16 cells allografted in B6D2F1 mouse assessed as increase in life span at 1.67 mg/kg/day, ip administered on day 1, 5 and 9 measured for 56 days relative to untreated control; format: functional; settings: route intraperitoneal; outline: as §1
B16 [9] = experiment: Antitumor activity against mouse B16 cells allografted in B6D2F1 mouse assessed as mean survival time at 1 mg/kg/day, ip administered on day 5, 9 and 13 (reference value: 20.0 days); format: functional; settings: route intraperitoneal; outline: as §1
B16 [10] = experiment: Antitumor activity against mouse B16 cells allografted in B6D2F1 mouse assessed as mean survival time at 0.216 mg/kg/day, ip administered on day 1, 5 and 9 (reference value: 20.0 days); format: functional; settings: route intraperitoneal; outline: as §1
[11] = Acute toxicity in ip dosed mouse; format: organism-based; settings: in vivo
P388 [12] = experiment: Antitumor activity against mouse P388 cells allografted in mouse assessed as survival at 1.2 mg/kg/day after 1 day; format: functional, organism-based
Outline: (§3)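 P388 ascites implanted ip in mice; sulfate salts dosed either daily or as a single dose on day 1, 10 animals per group. Survivors per total were recorded, median life span was calculated using all deaths and survivors, and percent increase of life span was reported.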

[13] = Antitumor activity against mouse P1534(J) cells allografted in mouse assessed as tumor growth inhibition at 0.25 mg/kg/day, ip administered from day 1 to day 9 relative to unreated control; format: functional; settings: P1534J, route intraperitoneal, read-out: TGI
Outline: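 P1534(J) leukemia implanted subcutaneously in mice; sulfate salts given ip on days 1-9. Read-out is percent inhibition of tumor growth versus untreated controls.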

B16 [14] = experiment: Antitumor activity against mouse B16 cells allografted in B6D2F1 mouse assessed as mean survival time at 0.36 mg/kg/day, ip administered on day 1, 5 and 9 (reference value: 20.0 days); format: functional; settings: route intraperitoneal; outline: as §1
B16 [15] = experiment: Antitumor activity against mouse B16 cells allografted in B6D2F1 mouse assessed as mean survival time at 0.60 mg/kg/day, ip administered on day 5, 9 and 13 (reference value: 20.0 days); format: functional; settings: route intraperitoneal; outline: as §1
Rhesus monkey [16] = experiment: Neurotoxicity in iv dosed monkey assessed as peripheral neuropathy; settings: in vivo
P388 [17] = experiment: Antitumor activity against mouse P388 cells allografted in mouse assessed as increase in life span at 1.2 mg/kg/day, ip after 1 day; format: functional; settings: 24 h, route intraperitoneal; outline: as §2
B16 [18] = experiment: Antitumor activity against mouse B16 cells allografted in B6D2F1 mouse assessed as mean survival time at 1 mg/kg/day, ip administered on day 1, 5 and 9 (reference value: 20.0 days); format: functional; settings: route intraperitoneal; outline: as §1
B16 [19] = experiment: Antitumor activity against mouse B16 cells allografted in B6D2F1 mouse assessed as mean survival time at 0.36 mg/kg/day, ip administered on day 5, 9 and 13 (reference value: 20.0 days); format: functional; settings: route intraperitoneal; outline: as §1
B16 [20] = experiment: Antitumor activity against mouse B16 cells allografted in B6D2F1 mouse assessed as mean survival time at 0.60 mg/kg/day, ip administered on day 1, 5 and 9 (reference value: 20.0 days); format: functional; settings: route intraperitoneal; outline: as §1
[21] = Toxicity in ip dosed mouse allografted with mouse p388 cells administered from day 1 to day 9; format: organism-based; settings: in vivo, read-out: MNTD; outline: as §2
P388 [22] = experiment: Antitumor activity against mouse P388 cells allografted in mouse assessed as increase in life span at 2.7 mg/kg/day, ip after 1 day; format: functional; settings: 24 h, route intraperitoneal; outline: as §2
P388 [23] = experiment: Antitumor activity against mouse P388 cells allografted in mouse assessed as increase in life span at 0.33 mg/kg/day, ip administered from day 1 to day 9 relative to untreated control; format: functional; settings: route intraperitoneal; outline: as §2
P388 [24] = experiment: Antitumor activity against mouse P388 cells allografted in mouse assessed as increase in life span at 1.8 mg/kg/day, ip after 1 day; format: functional; settings: 24 h, route intraperitoneal; outline: as §2
P388 [25] = experiment: Antitumor activity against mouse P388 cells allografted in mouse assessed as increase in life span at 4 mg/kg/day, ip after 1 day; format: functional; settings: 24 h, route intraperitoneal; outline: as §2
B16 [26] = experiment: Antitumor activity against mouse B16 cells allografted in B6D2F1 mouse assessed as increase in life span at 0.36 mg/kg/day, ip administered on day 5, 9 and 13 measured for 56 days relative to untreated control; format: functional; settings: route intraperitoneal; outline: as §1
B16 [27] = experiment: Antitumor activity against mouse B16 cells allografted in B6D2F1 mouse assessed as increase in life span at 1 mg/kg/day, ip administered on day 5, 9 and 13 measured for 56 days relative to untreated control; format: functional; settings: route intraperitoneal; outline: as §1
[28] = Antitumor activity against mouse Ridgeway osteogenic sarcoma cells allografted in mouse at 0.1 to 0.2 mg/kg/day, ip; format: functional; settings: route intraperitoneal
Outline: (§4)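 Sulfate salts given ip on days 1-9 against ROS and GLS in mice; tumor growth scored as percent inhibition versus controls (+++ = 75-100%, ++ = 50-75%, ± = under 25%).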

B16 [29] = experiment: Antitumor activity against mouse B16 cells allografted in B6D2F1 mouse assessed as increase in life span at 0.36 mg/kg/day, ip administered on day 1, 5 and 9 measured for 56 days relative to untreated control; format: functional; settings: route intraperitoneal; outline: as §1
B16 [30] = experiment: Antitumor activity against mouse B16 cells allografted in B6D2F1 mouse assessed as increase in life span at 0.60 mg/kg/day, ip administered on day 1, 5 and 9 measured for 56 days relative to untreated control; format: functional; settings: route intraperitoneal; outline: as §1
B16 [31] = experiment: Antitumor activity against mouse B16 cells allografted in B6D2F1 mouse assessed as mean survival time at 1.67 mg/kg/day, ip administered on day 5, 9 and 13 (reference value: 20.0 days); format: functional; settings: route intraperitoneal; outline: as §1
Gallus gallus = experiment: Neurotoxicity in iv dosed chicken assessed as neuromuscular disturbance by measuring loss of balance; format: organism-based; settings: in vivo
[32] = Antitumor activity against mouse Gardner lymphosarcoma cell allografted in mouse at 0.1 to 0.2 mg/kg/day, ip; format: functional; settings: route intraperitoneal; outline: as §4
[33] = Acute toxicity in rat; format: organism-based; settings: in vivo
B16 [34] = experiment: Antitumor activity against mouse B16 cells allografted in B6D2F1 mouse assessed as mean survival time at 0.216 mg/kg/day, ip administered on day 5, 9 and 13 (reference value: 20.0 days); format: functional; settings: route intraperitoneal; outline: as §1
[35] = Toxicity in ip dosed mouse allografted with mouse P1534(J) cells administered from day 1 to day 9; format: organism-based; settings: in vivo, read-out: MNTD
Outline: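 P1534(J) leukemia implanted subcutaneously in mice. Sulfate salts given ip daily on days 1-9. Read-out was percent inhibition of tumor growth relative to untreated controls. The highest nontoxic dose was recorded.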

[36] = Toxicity in ip dosed mouse allografted with mouse p388 cells after 1 day; format: organism-based; settings: in vivo, read-out: MNTD; outline: as §2
P388 [37] = experiment: Antitumor activity against mouse P388 cells allografted in mouse assessed as survival at 0.22 mg/kg/day administered from day 1 to day 9; format: functional, organism-based; outline: as §3
P388 [38] = experiment: Antitumor activity against mouse P388 cells allografted in mouse assessed as survival at 1.8 mg/kg/day after 1 day; format: functional, organism-based; outline: as §3
B16 [39] = experiment: Antitumor activity against mouse B16 cells allografted in B6D2F1 mouse assessed as increase in life span at 0.60 mg/kg/day, ip administered on day 5, 9 and 13 measured for 56 days relative to untreated control; format: functional; settings: route intraperitoneal; outline: as §1

Compound: CC[C@]1(O)C[C@H]2CN(CCc3c([nH]c4ccccc34)[C@@](C(=O)OC)(c3cc4c(cc3OC)N(C=O)[C@H]3[C@@](O)(C(=O)OC)[C@H](OC(C)=O)[C@]5(CC)C=CCN6CC[C@]43[C@@H]65)C2)C1.O=S(=O)(O)O [VINCRISTINE SULFATE]
- ILS at 1.67 mg/kg/day (B16 [1]): 30%
- ILS at 0.216 mg/kg/day (B16 [2]): 20%
- ILS at 1 mg/kg/day (B16 [3]): 62%
- MST (B16 [4]): 35 days
- ILS at 0.22 mg/kg/day (P388 [5]): 131%
- ILS at 0.216 mg/kg/day (B16 [6]): 22%
- Activity (Rhesus monkey [7]): Toxic
- ILS at 1.67 mg/kg/day (B16 [8]): 75%
- MST (B16 [9]): 29.5 days
- MST (B16 [10]): 24 days
- LD50 [11]: 2.1 mg/kg
- Activity (P388 [12]): inactive
- inhibition in vivo at 0.25 mg/kg/day [13]: 77%
- MST (B16 [14]): 26 days
- MST (B16 [15]): 24.5 days
- Activity (Rhesus monkey [16]): Toxic
- ILS at 1.2 mg/kg/day (P388 [17]): 68%
- MST (B16 [18]): 32.5 days
- MST (B16 [19]): 24 days
- MST (B16 [20]): 30.5 days
- MTD [21]: 0.33 mg/kg/day
- ILS at 2.7 mg/kg/day (P388 [22]): 100%
- ILS at 0.33 mg/kg/day (P388 [23]): 181%
- ILS at 1.8 mg/kg/day (P388 [24]): 81%
- ILS at 4 mg/kg/day (P388 [25]): 118%
- ILS at 0.36 mg/kg/day (B16 [26]): 20%
- ILS at 1 mg/kg/day (B16 [27]): 48%
- TGI [28]: 75%
- ILS at 0.36 mg/kg/day (B16 [29]): 30%
- ILS at 0.6 mg/kg/day (B16 [30]): 52%
- MST (B16 [31]): 26 days
- Activity (Gallus gallus): Toxic
- TGI [32]: 75%
- LD50 [33]: 1 mg/kg
- MST (B16 [34]): 24.5 days
- MTD [35]: 0.25 mg/kg/day
- MTD at 24 h [36]: 4 mg/kg/day
- Activity (P388 [37]): inactive
- Activity (P388 [38]): inactive
- ILS at 0.6 mg/kg/day (B16 [39]): 22%

Source: ChEMBL document CHEMBL3272325, “Structure-activity relationships of dimeric Catharanthus alkaloids. 1. Deacetylvinblastine amide (vindesine) sulfate” (J Med Chem, 1978)
